The results in this text go back to ChEMBL document CHEMBL2346527, “Kinase scaffold repurposing for neglected disease drug discovery: discovery of an efficacious, lapatinib-derived lead compound for trypanosomiasis” (J Med Chem, 2013).

For assay [1], the system named is Trypanosoma brucei brucei. Description: Antitrypanosomal activity against bloodstream form Trypanosoma brucei brucei Lister 427 after 48 hrs by hemocytometer. Type of assay: functional, organism-based. The conditions noted are these: Lister 427, 48 h. Summed up: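 Bloodstream Lister 427 cells were seeded at 2 × 10^3 cells/ml in HMI-9 medium and given drug from 200X DMSO stocks, with DMSO as control. Three independent experiments, each dose in duplicate (n = 6).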

A further assay concerns HepG2. Description: Cytotoxicity against human HepG2 cells after 48 hrs by MTT assay. It counts as cell-based. The conditions noted are these: HepG2, 48 h. Summed up: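 HepG2 cytotoxicity was read by an MTT assay adapted to 384-well format. IC50 was fitted by nonlinear regression (sigmoidal dose-response, variable slope).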

pEC50, pIC50: −log10 of the molar value.

In the case of `COc1cc(Nc2ncnc3ccc(-c4ccc(S(=O)(=O)N5CCOCC5)cc4)cc23)ccc1OCc1cccc(F)c1`, in assay [1], the pEC50 (as a rule, −log10 of the EC50, conventionally taken in molar units) was 5.73. Also, the pIC50 (in general, the IC50 on a negative log10 scale, so that one unit is a factor of ten) in the assay on HepG2 was < 4.82.

`c1ccc(Nc2ncnc3ccc(-c4cccc(N5CCOCC5)c4)cc23)cc1`: the negative logarithm of the EC50 (pEC50) in assay [1] is 4.96. The molecule further had a negative-log IC50 (pIC50) in the assay with HepG2 of 5.15. The molecule `CCCS(=O)(=O)CCNCc1ccc(-c2ccc3ncnc(Nc4ccc(OCc5cccc(F)c5)c(Cl)c4)c3c2)o1` showed a negative-log EC50 (pEC50) in assay [1] of 6.37. In assay [1], `Fc1cccc(COc2ccc(Nc3ncnc4ccc(-c5ccc(CN6CCOCC6)cc5)cc34)cc2Cl)c1` gave a negative-log EC50 (pEC50) of 6.00. Also, the pIC50 in the assay on HepG2 is 4.89. The corresponding values for `O=S(=O)(c1ccc(-c2ccc3ncnc(Nc4ccc(OCc5cc(F)cc(F)c5F)c(Cl)c4)c3c2)cc1)N1CCOCC1` are 5.95 and < 5.52. The corresponding values for `O=S(=O)(c1ccc(-c2ccc3ncnc(Nc4ccc(OCc5ccccc5)c(Cl)c4)c3c2)cc1)N1CCOCC1` are 5.87 and < 4.82. Consider `Nc1nc(N)nc(Nc2ccc([As]3SCC(CO)S3)cc2)n1` (configuration not stated) [MELARSOPROL], for which the pEC50 in assay [1] is 8.20.

The molecule `CN1CCCN(S(=O)(=O)c2ccc(-c3ccc4ncnc(Nc5ccc(OCc6cccc(F)c6)c(Cl)c5)c4c3)cc2)CC1` gave a negative logarithm of the EC50 (pEC50) in assay [1] of 6.09. This molecule also gave a pIC50 with HepG2 of 5.74. As to `CC(C)(C)NS(=O)(=O)c1ccccc1-c1ccc2ncnc(Nc3ccc(OCc4cccc(F)c4)c(Cl)c3)c2c1`, the negative logarithm of the EC50 (pEC50) in assay [1] is 5.33. On the same count and under the same terms, then `Fc1cccc(COc2ccc(Nc3ncnc4ccc(-c5cc6ccccc6s5)cc34)cc2Cl)c1`, with 5.22.

`O=S(=O)(c1ccc(-c2ccc3ncnc(Nc4ccc(OCc5cccc(F)c5)cc4)c3c2)cc1)N1CCOCC1` showed a pEC50 in assay [1] of 6.19. For the same molecule, in the assay on HepG2, the pIC50 is < 4.82. The molecule `O=S(=O)(CCSCc1ccc(-c2ccc3ncnc(Nc4ccc(OCc5cccc(F)c5)c(Cl)c4)c3c2)o1)c1ccccc1` showed a pEC50 in assay [1] of 6.26. Regarding `O=S(=O)(c1ccc(-c2ccc3ncnc(Nc4ccc(OCc5cccc(F)c5)c(Cl)c4)c3c2)cc1)N1CCCCC1`, the negative logarithm of the EC50 (pEC50) in assay [1] is 6.49. Also, the negative-log IC50 (pIC50) in the assay on HepG2 is < 4.82.

Take `O=S(=O)(c1ccc(-c2ccc3ncnc(Nc4ccc(OCc5ccc(C(F)(F)F)c(F)c5)c(Cl)c4)c3c2)cc1)N1CCOCC1`: the pEC50 in assay [1] was 6.27. Further, in the assay on HepG2, the pIC50 was < 4.82. The corresponding values for `O=S(=O)(c1ccc(-c2ccc3ncnc(Nc4ccc(OCc5cccc(F)c5)c(Cl)c4)c3c2)cc1)N1CCNCC1` are 6.55 and 5.48. Turning to `CS(=O)(=O)CCN(Cc1ccccc1)Cc1ccc(-c2ccc3ncnc(Nc4ccc(OCc5cccc(F)c5)c(Cl)c4)c3c2)o1`, in assay [1], the pEC50 was 5.82. With `O=S(=O)(c1cccc(-c2ccc3ncnc(Nc4ccc(OCc5cccc(F)c5)c(Cl)c4)c3c2)c1)N1CCCC1`, the pEC50 in assay [1] is 6.60. For the same molecule, the negative-log IC50 (pIC50) in the assay with HepG2 is < 4.82. `O=S1(=O)CCN(Cc2ccc(-c3ccc4ncnc(Nc5ccc(OCc6ccccc6)c(Cl)c5)c4c3)o2)CC1`: the pEC50 in assay [1] is 6.39. For `Fc1cccc(COc2ccc(Nc3ncnc4ccc(-c5cccc(CN6CCOCC6)c5)cc34)cc2Cl)c1`, the negative-log EC50 (pEC50) in assay [1] was 6.44. `O=S(=O)(c1ccc(-c2ccc3ncnc(Nc4ccc(OCc5cccc(Br)c5)c(Cl)c4)c3c2)cc1)N1CCOCC1` gave a negative-log EC50 (pEC50) in assay [1] of 6.17. Further, in the assay with HepG2, the pIC50 is < 4.82. The corresponding values for `O=S(=O)(c1ccc(-c2ccc3ncnc(Nc4ccc(O)c(Cl)c4)c3c2)cc1)N1CCOCC1` are 5.97 and < 4.82. The corresponding values for `Cc1ccc(Nc2ncnc3ccc(-c4ccc(S(=O)(=O)N5CCOCC5)cc4)cc23)cc1` are 5.94 and < 4.82.

For `O=S(=O)(c1ccc(-c2ccc3ncnc(Nc4ccc(OCc5cccc(F)c5)c(Cl)c4)c3c2)cc1)N1CCOCC1`, in assay [1], the pEC50 was 5.86. The pIC50 in the assay on HepG2 is < 4.82.

For `O=S(=O)(c1cccc(-c2ccc3ncnc(Nc4ccc(OCc5cccc(F)c5)c(Cl)c4)c3c2)c1)N1CCCCC1`, the pEC50 in assay [1] is 6.34. Also, the pIC50 in the assay on HepG2 is < 4.82. In assay [1], `NCCCC(N)(C(=O)O)C(F)F` (configuration not stated) [EFLORNITHINE] gave a pEC50 of 4.79. Consider `COc1ccc(Nc2ncnc3ccc(-c4ccc(S(=O)(=O)N5CCOCC5)cc4)cc23)cc1Cl`, for which the negative logarithm of the EC50 (pEC50) in assay [1] was 6.09. In the assay with HepG2, the pIC50 was < 4.82. In assay [1], `CC(C)S(=O)(=O)CCNCc1ccc(-c2ccc3ncnc(Nc4ccc(OCc5cccc(F)c5)c(Cl)c4)c3c2)o1` had a negative-log EC50 (pEC50) of 6.32. With `Fc1cccc(COc2ccc(Nc3ncnc4ccc(-c5cccc6ncccc56)cc34)cc2Cl)c1`, the negative-log EC50 (pEC50) in assay [1] was 5.34. Against the preceding molecule, the pEC50 is 0.98 log units lower. Same read-out and setting: then `O=C(NC1CC1)c1cccc(-c2ccc3ncnc(Nc4ccc(OCc5cccc(F)c5)c(Cl)c4)c3c2)c1`, with 5.35; and `CS(=O)(=O)CCNCc1ccc(-c2ccc3ncnc(Nc4ccc(OCc5ccccc5)c(Br)c4)c3c2)o1`, with 6.25; and `O=C(c1ccc(-c2ccc3ncnc(Nc4ccc(OCc5cccc(F)c5)c(Cl)c4)c3c2)cc1)N1CCCCC1`, with 6.03. As for `Cc1ccc(-c2ccc3ncnc(Nc4ccc(OCc5cccc(F)c5)c(Cl)c4)c3c2)c2ccccc12`, the negative-log EC50 (pEC50) in assay [1] was 5.64. `O=C(c1cccc(-c2ccc3ncnc(Nc4ccc(OCc5cccc(F)c5)c(Cl)c4)c3c2)c1)N1CCCCC1` showed a pEC50 in assay [1] of 6.85. Further, the pIC50 in the assay with HepG2 is < 5.22. Consider `O=C(c1ccc(-c2ccc3ncnc(Nc4ccc(OCc5cccc(F)c5)c(Cl)c4)c3c2)cc1)N1CCOCC1`, for which the negative logarithm of the EC50 (pEC50) in assay [1] is 5.92. In assay [1], `Fc1cccc(COc2ccc(Nc3ncnc4ccc(-c5cccc(N6CCCCC6)c5)cc34)cc2Cl)c1` showed a negative-log EC50 (pEC50) of 6.12. In the assay with HepG2, the negative-log IC50 (pIC50) was < 4.82. `CS(=O)(=O)c1ccc(-c2ccc3ncnc(Nc4ccc(OCc5cccc(F)c5)c(Cl)c4)c3c2)cc1`: in assay [1], the negative-log EC50 (pEC50) is 6.05. Further, the negative-log IC50 (pIC50) with HepG2 is < 4.82. The corresponding values for `CN(C)S(=O)(=O)c1ccccc1-c1ccc2ncnc(Nc3ccc(OCc4cccc(F)c4)c(Cl)c3)c2c1` are 5.98 and < 4.82.

With `Clc1cc(Nc2ncnc3ccc(-c4cccc(N5CCOCC5)c4)cc23)ccc1OCc1ccccc1`, the negative logarithm of the EC50 (pEC50) in assay [1] is 6.64. In the assay with HepG2, the pIC50 was < 4.70. The corresponding values for `O=S(=O)(c1ccc(-c2ccc3ncnc(Nc4ccc(OCc5ccc(F)cc5)c(Cl)c4)c3c2)cc1)N1CCOCC1` are 5.87 and < 4.82. `O=C(c1cccc(-c2ccc3ncnc(Nc4ccc(OCc5cccc(F)c5)c(Cl)c4)c3c2)c1)N1CCOCC1` showed a pEC50 in assay [1] of 6.26.

`Fc1cccc(COc2ccc(Nc3ncnc4ccc(-c5cccc(CN6CCCCC6)c5)cc34)cc2Cl)c1` showed a pEC50 in assay [1] of 6.19. In assay [1], `O=S(=O)(c1ccc(-c2ccc3ncnc(Nc4ccc(OCc5ccccc5F)c(Cl)c4)c3c2)cc1)N1CCOCC1` showed a pEC50 of 5.78. Moreover, the pIC50 in the assay on HepG2 was < 4.82.

Turning to `O=S(=O)(c1ccc(-c2ccc3ncnc(Nc4ccc(OCc5cccc(F)c5)c(Cl)c4)c3c2)cc1)N1CCCC1`, the negative logarithm of the EC50 (pEC50) in assay [1] was 6.46. In addition, in the assay with HepG2, the pIC50 was < 4.82. On to `Fc1cccc(COc2ccc(Nc3ncnc4ccc(-c5ccc(N6CCCCC6)cc5)cc34)cc2Cl)c1`, for which the negative logarithm of the EC50 (pEC50) in assay [1] was 6.42. Still for that read-out and setting: the result for `CC1(C)OB(O)c2cc(NC(=O)c3ccc(F)cc3C(F)(F)F)ccc21` [ACOZIBOROLE] reads 6.10; that for `CCNC(=O)c1ccc(-c2ccc3ncnc(Nc4ccc(OCc5cccc(F)c5)c(Cl)c4)c3c2)cc1F`, 5.41. In assay [1], `O=S(=O)(c1ccc(-c2ccc3ncnc(Nc4ccccc4)c3c2)cc1)N1CCOCC1` showed a pEC50 of 5.84. The negative-log IC50 (pIC50) in the assay with HepG2 is < 5.52. The molecule `Fc1cccc(COc2ccc(Nc3ncnc4ccc(-c5ccccc5Oc5ccccc5)cc34)cc2Cl)c1` showed a pEC50 in assay [1] of 5.28. Same read-out and setting: the result for `Oc1ccc(-c2ccc3ncnc(Nc4ccc(OCc5cccc(F)c5)c(Cl)c4)c3c2)cc1` reads 5.19. In assay [1], `c1ccc(COc2ccc(Nc3ncnc4ccc(-c5cccc(N6CCOCC6)c5)cc34)cc2)cc1` had a pEC50 of 6.74. Also, the pIC50 in the assay with HepG2 was < 4.70.

In assay [1], `O=S(=O)(c1ccc(-c2ccc3ncnc(Nc4ccc(OCc5cccc(F)c5F)c(Cl)c4)c3c2)cc1)N1CCOCC1` gave a negative logarithm of the EC50 (pEC50) of 6.09. The negative logarithm of the IC50 (pIC50) in the assay on HepG2 was < 4.82. With `N=C(N)c1ccc(OCCCCCOc2ccc(C(=N)N)cc2)cc1` [PENTAMIDINE], the pEC50 in assay [1] is 8.46. Consider `O=S(=O)(c1ccc(-c2ccc3ncnc(Nc4ccc(OCc5cccc(F)c5)c(Cl)c4)c3c2)cc1)N1CCSCC1`, for which, in assay [1], the negative logarithm of the EC50 (pEC50) is 6.33. The pIC50 in the assay with HepG2 was < 4.82. `O=S(=O)(c1cccc(-c2ccc3ncnc(Nc4ccc(OCc5cccc(F)c5)c(Cl)c4)c3c2)c1)N1CCOCC1`: in the assay with HepG2, the negative logarithm of the IC50 (pIC50) was < 4.82. In assay [1], `O=S(=O)(c1ccc(-c2ccc3ncnc(Nc4ccc(OCc5cccc(Cl)c5)c(Cl)c4)c3c2)cc1)N1CCOCC1` gave a pEC50 of 6.18. Besides, the negative logarithm of the IC50 (pIC50) in the assay with HepG2 was < 4.82. `Fc1cccc(COc2ccc(Nc3ncnc4ccc(-c5ccc(CN6CCCCC6)cc5)cc34)cc2Cl)c1` gave a negative-log EC50 (pEC50) in assay [1] of 5.82. In the case of `CS(=O)(=O)c1cccc(-c2ccc3ncnc(Nc4ccc(OCc5cccc(F)c5)c(Cl)c4)c3c2)c1`, the pEC50 in assay [1] is 5.49. Also, the pIC50 in the assay on HepG2 was < 4.82. `COc1cccc(COc2ccc(Nc3ncnc4ccc(-c5ccc(S(=O)(=O)N6CCOCC6)cc5)cc34)cc2Cl)c1`: the pEC50 in assay [1] is 5.84. Moreover, in the assay with HepG2, the negative-log IC50 (pIC50) was < 4.82. As to `O=c1[nH]cc(-c2ccc3ncnc(Nc4ccc(OCc5cccc(F)c5)c(Cl)c4)c3c2)c(=O)[nH]1`, the negative logarithm of the EC50 (pEC50) in assay [1] is 4.65. On to `CN1CCN(S(=O)(=O)c2ccc(-c3ccc4ncnc(Nc5ccc(OCc6cccc(F)c6)c(Cl)c5)c4c3)cc2)CC1`, for which the pEC50 in assay [1] is 6.28. The pIC50 in the assay with HepG2 was < 4.82.

For `CS(=O)(=O)CCN(CC#N)Cc1ccc(-c2ccc3ncnc(Nc4ccc(OCc5cccc(F)c5)c(Cl)c4)c3c2)o1` [GW616030X], the pEC50 in assay [1] was 6.28. Regarding `Cc1nnc(-c2cccc(-c3ccc4ncnc(Nc5ccc(OCc6cccc(F)c6)c(Cl)c5)c4c3)c2)o1`, the negative-log EC50 (pEC50) in assay [1] was 5.38. This pEC50 lies 0.90 log units lower than the previous one. For `Fc1cccc(COc2ccc(Nc3ncnc4ccc(-c5ccc(N6CCOCC6)cc5)cc34)cc2Cl)c1`, the pEC50 in assay [1] is 5.72. Moreover, in the assay with HepG2, the pIC50 was 5.02.
